Assay results published in ChEMBL document CHEMBL1138278, “Aromatic amide derivatives of 5,6-dimethoxy-2,3-dihydro-1H-inden(-1-yl)acetic acid as anti-inflammatory agents free of ulcerogenic liability” (Bioorg Med Chem Lett, 2007).

Legend:
Mus musculus [1] = experiment: Analgesic activity in Swiss Albino mouse assessed as inhibition of acetic acid-induced writhing responses at 100 mg/kg, po after 1 hr; type: functional
Method in brief: (§1)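 Mice dosed orally; one hour later injected i.p. with 1% v/v acetic acid at 0.1 ml/10 g. Writhings counted over 15 min, starting five minutes after injection. Means ± SEM, n = 6; p < 0.05 versus control group.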

Rattus norvegicus [2] = experiment: Antiarthritic activity against adjuvant-induced arthritis in Wistar rat assessed as inhibition of paw edema at 100 mg/kg, po on day 8; type: functional; conditions: 192 h
Method in brief: (§2)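 Male Wistar rats (160 ± 10 g) dosed orally once daily for 14 days, from the day before injecting 0.1 ml Freund's complete adjuvant into the subplantar surface of the right hind paw. Paw swelling, including the uninjected left paw, and body weight recorded. Means ± SEM, n = 6; p < 0.05 versus control.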

Rattus norvegicus [3] = experiment: Antiinflammatory activity in Wistar rat assessed as inhibition of carrageenan-induced paw edema at 100 mg/kg, after 6 hrs; type: functional
Method in brief: (§3)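 Male Wistar rats (170 ± 20 g) dosed orally: test agents at 100 mg/kg, reference at 10 mg/kg. One hour later, 0.1 ml of 1% carrageenan injected subplantar into the right hind paw.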

Rattus norvegicus [4] = experiment: Antiinflammatory activity in Wistar rat assessed as inhibition of carrageenan-induced paw edema at 100 mg/kg, after 24 hrs; type: functional; method in brief: as §3
Rattus norvegicus [5] = experiment: Antiinflammatory activity in Wistar rat assessed as inhibition of carrageenan-induced paw edema at 100 mg/kg, after 4 hrs; type: functional; method in brief: as §3
Rattus norvegicus [6] = experiment: Antiinflammatory activity in Wistar rat assessed as inhibition of carrageenan-induced paw edema at 100 mg/kg, after 1 hr; type: functional; method in brief: as §3
Mus musculus [7] = experiment: Analgesic activity in Swiss Albino mouse assessed as number of acetic acid-induced writhing at 100 mg/kg, po after 1 hr relative to control; type: functional; method in brief: as §1
Rattus norvegicus [8] = experiment: Antiarthritic activity against adjuvant-induced arthritis in Wistar rat assessed as inhibition of paw edema at 100 mg/kg, po on day 13; type: functional; conditions: 312 h; method in brief: as §2
Rattus norvegicus [9] = experiment: Antiarthritic activity against adjuvant-induced arthritis in Wistar rat assessed as inhibition of paw edema at 100 mg/kg, po on day 3; type: functional; conditions: 72 h; method in brief: as §2
Rattus norvegicus [10] = experiment: Antiarthritic activity against adjuvant-induced arthritis in Wistar rat assessed as weight change at 100 mg/kg, po; type: functional; method in brief: as §2
Rattus norvegicus [11] = experiment: Antiinflammatory activity in Wistar rat assessed as inhibition of carrageenan-induced paw edema at 100 mg/kg, after 3 hrs; type: functional; method in brief: as §3
Rattus norvegicus [12] = experiment: Antiinflammatory activity in Wistar rat assessed as inhibition of carrageenan-induced paw edema at 100 mg/kg, after 2 hrs; type: functional; method in brief: as §3
Rattus norvegicus [13] = experiment: Toxicity in 24 hrs fasted Wistar rat assessed as ulcer index at 100 mg/kg, po after 6 hrs; type: organism-based; parameters: dose 100 mg/kg, route oral; conditions: in vivo
Method in brief: (§4)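 Male Wistar rats (175 ± 25 g) fasted 24 h and dosed orally. Acute arm: test agents at 100 mg/kg, indomethacin at 30 mg/kg; rats killed after 6 h, stomachs opened along the greater curvature and scored for ulcers. Chronic arm: 14-day dosing, stomachs examined post mortem at the end of the arthritis study. Ulcer index means ± SEM, n = 4.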

Rattus norvegicus [14] = experiment: Antipyretic activity against LPS-induced pyresis in Wistar rat assessed as change in rectal temperature at 100 mg/kg, po after 3 hrs; type: functional
Method in brief: (§5)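 Male Wistar rats (170 ± 20 g) dosed orally: test agents at 100 mg/kg, indomethacin and aspirin at 10 mg/kg and 100 mg/kg. Half an hour later, LPS in apyrogenic saline given at 100 µg/kg i.p. Rectal temperature taken by telethermometer probe immediately before LPS and hourly from 1 to 7 h after. Change in temperature reported; means ± SEM, n = 6.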

Rattus norvegicus [15] = experiment: Antipyretic activity against LPS-induced pyresis in Wistar rat assessed as change in rectal temperature at 100 mg/kg, po after 5 hrs; type: functional; method in brief: as §5
Rattus norvegicus [16] = experiment: Antipyretic activity against LPS-induced pyresis in Wistar rat assessed as change in rectal temperature at 100 mg/kg, po after 2 hrs; type: functional; method in brief: as §5
Rattus norvegicus [17] = experiment: Antipyretic activity against LPS-induced pyresis in Wistar rat assessed as change in rectal temperature at 100 mg/kg, po after 4 hrs; type: functional; method in brief: as §5
Rattus norvegicus [18] = experiment: Antipyretic activity against LPS-induced pyresis in Wistar rat assessed as change in rectal temperature at 100 mg/kg, po after 6 hrs; type: functional; method in brief: as §5
Rattus norvegicus [19] = experiment: Antipyretic activity against LPS-induced pyresis in Wistar rat assessed as change in rectal temperature at 100 mg/kg, po after 7 hrs; type: functional; method in brief: as §5
Rattus norvegicus [20] = experiment: Antipyretic activity against LPS-induced pyresis in Wistar rat assessed as change in rectal temperature at 100 mg/kg, po after 1 hr; type: functional; method in brief: as §5
Rattus norvegicus [21] = experiment: Antipyretic activity against LPS-induced pyresis in Wistar rat assessed as change in rectal temperature at 10 mg/kg, po after 5 hrs; type: functional; method in brief: as §5
Mus musculus [22] = experiment: Analgesic activity in Swiss Albino mouse assessed as number of acetic acid-induced writhing at 100 mg/kg, po after 1 hr relative to control
Rattus norvegicus [23] = experiment: Antipyretic activity against LPS-induced pyresis in Wistar rat assessed as change in rectal temperature at 100 mg/kg, po after 6 hrs
Rattus norvegicus [24] = experiment: Antipyretic activity against LPS-induced pyresis in Wistar rat assessed as change in rectal temperature at 10 mg/kg, po after 1 hr; type: functional; method in brief: as §5
Rattus norvegicus [25] = experiment: Antipyretic activity against LPS-induced pyresis in Wistar rat assessed as change in rectal temperature at 100 mg/kg, po after 2 hrs
Rattus norvegicus [26] = experiment: Antipyretic activity against LPS-induced pyresis in Wistar rat assessed as change in rectal temperature at 10 mg/kg, po after 3 hrs; type: functional; method in brief: as §5
Rattus norvegicus [27] = experiment: Antipyretic activity against LPS-induced pyresis in Wistar rat assessed as change in rectal temperature at 10 mg/kg, po after 4 hrs; type: functional; method in brief: as §5
Mus musculus [28] = experiment: Analgesic activity in Swiss Albino mouse assessed as inhibition of acetic acid-induced writhing responses at 10 mg/kg, po after 1 hr; type: functional; method in brief: as §1
Rattus norvegicus [29] = experiment: Antipyretic activity against LPS-induced pyresis in Wistar rat assessed as change in rectal temperature at 100 mg/kg, po after 7 hrs
Rattus norvegicus [30] = experiment: Toxicity in 24 hrs fasted Wistar rat assessed as ulcer index at 100 mg/kg, po after 14 days; type: organism-based; parameters: dose 100 mg/kg, route oral; conditions: in vivo, 336 h; method in brief: as §4

Compound | inhibition in vivo at 100 mg/kg (Mus musculus [1]) [%] | inhibition in vivo at 100 mg/kg (Rattus norvegicus [2]) [%] | inhibition in vivo at 100 mg/kg (Rattus norvegicus [3]) [%] | inhibition in vivo at 100 mg/kg (Rattus norvegicus [4]) [%] | inhibition in vivo at 100 mg/kg (Rattus norvegicus [5]) [%] | inhibition in vivo at 100 mg/kg (Rattus norvegicus [6]) [%] | Activity (Mus musculus [7]) | inhibition in vivo at 100 mg/kg (Rattus norvegicus [8]) [%] | inhibition in vivo at 100 mg/kg (Rattus norvegicus [9]) [%] | Activity (Rattus norvegicus [10]) [g] | inhibition in vivo at 100 mg/kg (Rattus norvegicus [11]) [%] | inhibition in vivo at 100 mg/kg (Rattus norvegicus [12]) [%] | UI (Rattus norvegicus [13]) | Activity (Rattus norvegicus [14]) [°C] | Activity (Rattus norvegicus [15]) [°C] | Activity (Rattus norvegicus [16]) [°C] | Activity (Rattus norvegicus [17]) [°C] | Activity (Rattus norvegicus [18]) [°C] | Activity (Rattus norvegicus [19]) [°C] | Activity (Rattus norvegicus [20]) [°C] | also measured
COc1cc2c(cc1OC)C(CC(=O)Nc1ccc([N+](=O)[O-])cc1)CC2 (stereo unspecified) | 55.8 | 17.7 | 37 | 43.3 | 37.5 | 37.5 | 15.33 | 10.8 | 27.2 | 4.01 | 37.7 | 36 | 0 | – | – | – | – | – | – | – | –
COc1cc2c(cc1OC)C(CC(=O)Nc1ccncc1)CC2 (stereo unspecified) | 60.1 | 11.1 | 46.3 | 46.7 | 45.3 | 42.2 | 13.83 | 19.7 | 17 | 4.25 | 42 | 44 | – | -0.87 | 0.35 | -2.23 | 0.13 | 0.74 | 0.42 | -0.11 | –
CC(=O)Oc1ccccc1C(=O)O [ASPIRIN] | – | – | – | – | – | – | – | – | – | – | – | – | – | – | – | – | – | – | – | – | Activity (Rattus norvegicus [21]): 0.2 °C; Activity (Mus musculus [22]): 13.33; Activity (Rattus norvegicus [23]): 0.25 °C; Activity (Rattus norvegicus [24]): -0.43 °C; Activity (Rattus norvegicus [25]): -1.45 °C; Activity (Rattus norvegicus [26]): -0.51 °C; Activity (Rattus norvegicus [27]): 0.11 °C; inhibition in vivo at 10 mg/kg (Mus musculus [28]): 61.5%; Activity (Rattus norvegicus [29]): 0.31 °C
COc1cc2c(cc1OC)C(CC(=O)Nc1ccc(C)cc1)CC2 (stereo unspecified) | 41.4 | – | 37 | 30 | 32.8 | 34.4 | 20.33 | – | – | – | 34.8 | 26 | 0 | – | – | – | – | – | – | – | –
COc1cc2c(cc1OC)C(CC(=O)Nc1cccc(Cl)c1)CC2 (stereo unspecified) | 51.5 | 25.8 | 38.9 | 63.3 | 25.8 | 31.2 | 16.83 | 35.7 | 37.5 | 7.21 | 24.6 | 28 | 0 | -0.24 | 0.23 | -1.62 | 0.05 | 0.44 | 0.42 | -0.35 | UI (Rattus norvegicus [30]): 0
COc1cc2c(cc1OC)C(CC(=O)Nc1cccc(C)c1)CC2 (stereo unspecified) | 54.3 | 19.2 | 38 | 41.7 | 40.6 | 37.5 | 15.83 | 20.7 | 16.5 | 4.56 | 37.7 | 29 | – | -0.51 | 0.46 | -1.34 | 0.22 | 0.71 | 0.82 | -0.19 | UI (Rattus norvegicus [30]): 0
COc1ccc(NC(=O)CC2CCc3cc(OC)c(OC)cc32)cc1 (stereo unspecified) | 58.7 | – | 29.6 | 40 | 27.3 | 34.4 | 14.33 | – | – | – | 26.1 | 18 | – | -0.66 | 0.14 | -1.84 | -0.15 | 0.26 | 0.43 | -0.12 | –
